The test system of assay [1] is HL-60. Briefly: Differentiation inducing activity towards human promyelocytic leukemia cell line HL-60 by nitroblue tetrazolium reduction assay; IA is Inactive. The format is functional, cell-based. In outline:
(§1)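 HL-60 cells in RPMI1640 with 5% FCS at 37 °C, 5% CO₂; seeded about 8 × 10⁴ cells/mL and exposed 4 days to compounds from 0.2 mM ethanol stock (final ethanol below 0.5%; ethanol-only controls). Retinoic acid run concurrently. NBT reduction: 20 min at 37 °C with 0.2% NBT and TPA 200 ng/mL in PBS/medium. Formazan-positive cells counted among at least 200 cells. Wright-Giemsa morphology also scored. Five orders of concentration covered, at least three repeats. ED50 taken from NBT data.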

Assay [2] concerns HL-60. Briefly: Differentiation inducing activity towards human promyelocytic leukemia cell line HL-60 assayed by nitroblue tetrazolium reduction. The format is functional. The settings on record: read-out: ED50 (the source's name). In outline: as §1
Assay [3] concerns HL-60. Briefly: Activity relative to retinoic acid in differentiating promyelocytic leukemic HL-60 cells. It is filed as functional, Homo sapiens.
For assay [4], the system named is HL-60. Briefly: Differentiation inducing activity towards human promyelocytic leukemia cell line HL-60 by nitroblue tetrazolium reduction assay;IA is inactive. The format is functional, cell-based. The essentials:
as §1

Assay [5] has as its system HL-60. Put plainly: Differentiation inducing activity towards human promyelocytic leukemia cell line HL-60 by nitroblue tetrazolium reduction assay;IA is Inactive. It is filed as functional, cell-based. In outline: as §1

Activity calls are given as the source filed them. No cut-off for these calls is given here.

Regarding `O=C(O)c1ccc(C(=O)/C=C(\O)c2ccccc2O)cc1`, the ED50 result in the assay with HL-60 [1] is “inactive”.

In the case of `CC(C)(C)c1ccc(/C(O)=C/C(=O)c2ccc(C(=O)O)cc2)c(O)c1`, the EC50 in the assay on HL-60 [2] was found to be 560 nM. The molecule further showed a Relative activity with HL-60 [3] of 0.0023.

For `CC1(C)CCC(C)(C)c2cc(C(=O)/C=C/c3ccc(C(=O)O)cc3)c(O)cc21`, in the assay on HL-60 [2], the EC50 is 0.15 nM. In the assay with HL-60 [3], this molecule showed a Relative activity of 1.4.

Consider `CC1(C)CCSc2ccc(C(=O)/C=C/c3ccc(C(=O)O)cc3)cc21`, for which the EC50 in the assay with HL-60 [2] was greater than 1000 nM. In the assay with HL-60 [3], the Relative activity was less than 0.0001.

For `CC(C)(C)c1ccc(C(=O)/C=C/c2ccc(C(=O)O)cc2)cc1`, the EC50 with HL-60 [2] worked out at 28 nM. Further, the Relative activity in the assay on HL-60 [3] was 0.039.

For `CC1(C)CCC(C)(C)c2cc(C(=O)/C=C/c3ccc(C(N)=O)cc3)ccc21`, in the assay with HL-60 [2], the EC50 is greater than 1000 nM. For the same molecule, the Relative activity in the assay with HL-60 [3] is less than 0.0001.

Turning to `O=C(O)c1ccc(-c2cc(=O)c3ccccc3o2)cc1`, in the assay on HL-60 [4], the ED50 entry is “inactive”.

`CCc1ccc(C(=O)/C=C/c2ccc(C(=O)O)cc2)cc1CC`: in the assay with HL-60 [2], the EC50 turned out to be 170 nM. Besides, in the assay on HL-60 [3], the Relative activity worked out at 0.0083.

For the molecule `CC(C)c1ccc(C(=O)/C=C/c2ccc(C(=O)O)cc2)cc1C(C)C`, in the assay on HL-60 [2], the EC50 came to 0.82 nM. Further, the Relative activity in the assay on HL-60 [3] was determined as 1.8.

For the molecule `CC1(C)CCOc2c(C(=O)/C=C/c3ccc(C(=O)O)cc3)cccc21`, in the assay with HL-60 [2], the EC50 is 690 nM. Further, in the assay on HL-60 [3], the Relative activity was determined as 0.0077.

As for `COc1ccc(C(=O)/C=C/c2ccc(C(=O)O)cc2)cc1OC`, the ED50 entry in the assay on HL-60 [1] was “inactive”.

For `COC(=O)c1ccc(/C=C/C(=O)c2ccc3c(c2)C(C)(C)CCC3(C)C)cc1`, the EC50 in the assay with HL-60 [2] came to 30 nM. The molecule also had a Relative activity in the assay with HL-60 [3] of 0.043.

With `COC(=O)c1ccc(-c2cc(=O)c3cc4c(cc3o2)C(C)(C)CCC4(C)C)cc1`, the EC50 in the assay on HL-60 [2] was determined as 0.48 nM. The molecule further had a Relative activity in the assay with HL-60 [3] of 8.5.

Consider `CC(C)(C)c1cc(C(=O)/C=C/c2ccc(C(=O)O)cc2)cc(C(C)(C)C)c1`, for which the EC50 in the assay on HL-60 [2] is 0.21 nM. Also, the Relative activity in the assay with HL-60 [3] came to 6.4.

Consider `CC1(C)CCC(C)(C)c2cc(C(=O)/C=C/c3ccc(C(=O)O)cc3)ccc21`, for which the EC50 in the assay with HL-60 [2] was 0.64 nM. Besides, the Relative activity with HL-60 [3] is 2.8.

Regarding `CC1(C)CCOc2cc3c(=O)cc(-c4ccc(C(=O)O)cc4)oc3cc21`, in the assay on HL-60 [2], the EC50 came out at 250 nM. Further, the Relative activity in the assay on HL-60 [3] is 0.017.

As for `CC1(C)CCC(C)(C)c2cc(C(=O)/C=C/c3ccc(C(=O)Cl)cc3)ccc21`, the EC50 with HL-60 [2] is 3.3 nM. For the same molecule, the Relative activity with HL-60 [3] is 0.52.

For the molecule `CC(C)(C)c1ccc2oc(-c3ccc(C(=O)O)cc3)cc(=O)c2c1`, the EC50 with HL-60 [2] was greater than 1000 nM. Besides, the Relative activity in the assay on HL-60 [3] was less than 0.0001.

Regarding `CC1(C)CCC(C)(C)c2cc(C(=O)/C=C/c3cccc(C(=O)O)c3)ccc21`, in the assay on HL-60 [2], the EC50 was greater than 1000 nM. The molecule further registered a Relative activity with HL-60 [3] of less than 0.0001.

Regarding `CC1(C)CCC(C)(C)c2cc3c(=O)c(O)c(-c4ccc(C(=O)O)cc4)oc3cc21`, in the assay with HL-60 [2], the EC50 came out at 1.2 nM. In addition, the Relative activity with HL-60 [3] is given as 1.25.

Consider `COc1c(-c2ccc(C(=O)O)cc2)oc2cc3c(cc2c1=O)C(C)(C)CCC3(C)C`, for which, in the assay with HL-60 [2], the EC50 is greater than 1000 nM. Besides, in the assay on HL-60 [3], the Relative activity is less than 0.0001.

On to `CC1=C(/C=C/C(C)=C/C=C/C(C)=C/C(=O)O)C(C)(C)CCC1` [TRETINOIN], for which the EC50 in the assay with HL-60 [2] came to 2.4 nM. In addition, the Relative activity in the assay with HL-60 [3] was 1.

Turning to `CC1(C)CCC(C)(C)c2cc(/C(O)=C/C(=O)c3ccc(C(=O)O)cc3)c(O)cc21`, the EC50 in the assay on HL-60 [2] is 0.063 nM. The molecule also had a Relative activity in the assay with HL-60 [3] of 7.6.

As to `CC1(C)CCC(C)(C)c2cc3c(=O)cc(-c4ccc(C(=O)O)cc4)oc3cc21`, the EC50 in the assay with HL-60 [2] stood at 0.046 nM. Also, the Relative activity in the assay with HL-60 [3] turned out to be 27.4.

Consider `CC(C)(C)c1cccc(C(=O)/C=C/c2ccc(C(=O)O)cc2)c1`, for which the EC50 with HL-60 [2] is 160 nM. In the assay on HL-60 [3], this molecule returned a Relative activity of 0.0081.

`Cc1ccc(/C=C/C(=O)c2ccc3c(c2)C(C)(C)CCC3(C)C)cc1`: the ED50 result in the assay with HL-60 [5] is “inactive”.

`CC(C)(C)c1ccc(C(C)(C)C)c(C(=O)/C=C/c2ccc(C(=O)O)cc2)c1`: in the assay with HL-60 [2], the EC50 stood at 45 nM. The molecule also registered a Relative activity in the assay with HL-60 [3] of 0.021.

For the molecule `CCCCOC(=O)c1ccc(/C=C/C(=O)c2ccc3c(c2)C(C)(C)CCC3(C)C)cc1`, the EC50 in the assay on HL-60 [2] is 27 nM. Moreover, in the assay on HL-60 [3], the Relative activity was found to be 0.063.

For `CC1(C)CCOc2ccc(C(=O)/C=C/c3ccc(C(=O)O)cc3)cc21`, in the assay with HL-60 [2], the EC50 was greater than 1000 nM. In the assay on HL-60 [3], this molecule displayed a Relative activity of less than 0.0001.

Consider `CC(C)(C)c1ccc(O)c(/C(O)=C/C(=O)c2ccc(C(=O)O)cc2)c1`, for which the EC50 with HL-60 [2] was greater than 1000 nM. In the assay on HL-60 [3], the Relative activity is less than 0.0001.

`CC1(C)CCC(C)(C)c2cc(C(=O)/C=C/c3ccc(C(=O)O)c(O)c3)ccc21`: the EC50 with HL-60 [2] was found to be 1.7 nM. The molecule further had a Relative activity with HL-60 [3] of 0.88.

Turning to `COc1cc2c(cc1C(=O)/C=C/c1ccc(C(=O)O)cc1)C(C)(C)CCC2(C)C`, the EC50 in the assay on HL-60 [2] amounted to 3.9 nM. This molecule also yielded a Relative activity with HL-60 [3] of 0.35.

`O=C(O)c1ccc(/C=C/C(=O)c2ccccc2)cc1`: the ED50 entry in the assay with HL-60 [1] was “inactive”.

As for `Cc1cc2c(cc1C(=O)/C=C/c1ccc(C(=O)O)cc1)C(C)(C)CCC2(C)C`, the EC50 with HL-60 [2] amounted to 0.54 nM. Moreover, the Relative activity in the assay with HL-60 [3] was 2.1.

Consider `CC(C)(C)c1ccc2c(=O)cc(-c3ccc(C(=O)O)cc3)oc2c1`, for which the EC50 in the assay on HL-60 [2] was determined as 480 nM. Also, the Relative activity in the assay with HL-60 [3] is given as 0.0058.

(Values after ChEMBL document CHEMBL1124657, “Retinobenzoic acids. 2. Structure-activity relationships of chalcone-4-carboxylic acids and flavone-4'-carboxylic acids” (1989).)
